Rows were chosen to be rich in hits. Some 0.89% of all compounds tested hit in one or more screens of this group.
T cell modulator – T cell immune modulators affecting CD8 T cell-vesicle binding; response (vesicle binding), % at 7 µM; 2C CD8+ T cell-vesicle binding, flow cytometry; stronger effect = lower value; 330,000 compounds, 0.068% hits;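 active = response, share of CD8 T cells binding vesicles, and their 90th percentile fluorescence all below set limits, cut at about 80% in these data, passing the limit was not always enough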;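 note: values below 100% mean blocked vesicle binding to the CD8+ T cells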
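Material: murine 2C transgenic CD8+ T lymphocytes / Also added: QL9-peptide-loaded Drosophila micro-vesicles bearing Ld, ICAM-1 and B7-1 / Schedule: binding step 1.5 h, 37 °C, antibody labelling 20 min, ice / Signal: flow cytometry, PE anti-B7-1 (FL2) versus Alexa647 anti-CD8 (FL8), PFA-fixed / Evaluation: percent CD8+ FL2 mean versus row control / Benchmarks: naked versus QL9-loaded vesicles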
MIN6 prolif – MIN6 beta-cell proliferation induction | MIN6 cells proliferation, ATPlite luminescence, 48 h; cells starved in 0.2% serum; 100% = growth in 10% serum | 330,000 compounds, 0.29% hits | proliferation, % at 10 µM;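 active = compounds whose signal lies at least 3.5 SD above the mean of all wells on their plate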
XiGFP reactiv – reactivates the inactive X chromosome in mouse fibroblasts; XiGFP mouse fibroblasts, % GFP-positive cells imaging, 3 d; cells co-treated with 5-aza-dC sensitizer; scaled so ellipticine positive control = 100%; 360,000 compounds, 0.055% hits; activation, % at 7.58 µM; AID 743238;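 active = mean normalized replicate activation at least 10% and every replicate at or above 10%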
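assay system = SV40-immortalized XiGFP fibroblast cells, line 68-5-11 | buffer or medium = DMEM plus 5-aza-dC sensitizer | doses = single-point pinned compound dosing | times = 3-day compound exposure, then 15 min fixation at room temperature | benchmarks = positive control ellipticine, 6 µM final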
NTR1 agonist – activates human neurotensin receptor 1; 330,000 compounds, 0.17% hits; AID 493036; activation, % at 20 µM; NTR1-U2OS beta-arrestin-GFP spot imaging, agonist mode; P30989;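 active = activation at or above 40% of the spot to cytoplasm intensity ratio, with at least 20 cells analyzed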
Target sequence (P30989 whole entry, looked up): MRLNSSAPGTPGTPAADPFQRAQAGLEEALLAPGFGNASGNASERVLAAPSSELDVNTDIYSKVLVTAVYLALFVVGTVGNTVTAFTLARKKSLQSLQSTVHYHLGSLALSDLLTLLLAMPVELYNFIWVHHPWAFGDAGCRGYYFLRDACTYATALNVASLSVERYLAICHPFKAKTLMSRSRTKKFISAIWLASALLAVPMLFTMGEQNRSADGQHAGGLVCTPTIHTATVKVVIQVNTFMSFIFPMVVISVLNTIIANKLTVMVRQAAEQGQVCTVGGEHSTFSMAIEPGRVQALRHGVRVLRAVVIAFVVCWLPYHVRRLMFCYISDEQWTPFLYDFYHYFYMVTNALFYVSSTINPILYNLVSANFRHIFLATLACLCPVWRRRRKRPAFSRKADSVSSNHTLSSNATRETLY
V-ATPase pH – yeast V-ATPase proton transport regulation by pHLuorin; 350,000 compounds, 0.37% hits; S. cerevisiae, pHLuorin cytosolic pH fluorescence; response, % at 10 µM; AID 504577; in the data active = response mostly above about 7.3%, no sharp cut-off; inactive = mostly below about 5.4%; note: actives read high
Arrestin-AP2 inh – blocks beta-arrestin peptide binding to AP2 adaptin | inhibition, % at 10 µM | FITC-arrestin peptide / GST-AP2 beads, flow cytometry; AP2 beta2 appendage carries R879A mutation | 340,000 compounds, 0.31% hits;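 active = inhibition above a set limit, near 3 SD of compounds lacking own fluorescence, cut at about 54% in these data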
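system = GST-tagged AP2 beta2-adaptin appendage (R879A) on 4 µm glutathione beads | reagent = FITC-labelled arrestin peptide probe, 50 nM final | schedule = compound with beads 12 min RT, then probe 1 h RT | signal = HyperCyt-sampled flow cytometry, FL1 channel, ex 488/em 535 nm | read-out = percent response from loss of bead-bound FITC fluorescence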
A number is an active result; . = inactive; / = no result shown.

SMILES	T cell modulator	MIN6 prolif	XiGFP reactiv	NTR1 agonist	V-ATPase pH	Arrestin-AP2 inh
CC(C)=C1SC(N2CCCCC2)=NC1=O	.	.	/	.	.	.
CCn1c(=O)c([N+](=O)[O-])c(Cl)c2ccccc21	.	.	/	.	20.5	.
CCCCc1cc(=O)oc2cc(OCc3nn[nH]n3)ccc12	.	.	.	.	18	.
COc1ccc(C(=O)CCC(C)(C)[N+](=O)[O-])cc1OC	60	.	.	.	.	.
COc1ccc(S(=O)(=O)/N=C2/C=CC(=O)C(C)=C2C)cc1	.	.	/	.	.	.
COc1cc(NCc2ccccc2)c2ncn(Cc3ccccc3)c2c1	.	.	.	.	14.3	.
Cn1cc(C2=C(c3ccc(Cl)cc3Cl)C(=O)NC2=O)c2ccccc21	.	.	59	.	.	.
O=C(N/N=C/c1cccc(OC(=O)c2ccccc2Cl)c1)c1cccnc1	0.0	.	.	.	.	.
CCCCCCC#Cc1ccc2c(c1)COc1c3ccccc3nn1-2	0.0	.	.	.	.	.
CC(=O)Oc1ccc(N(C(C)=O)S(=O)(=O)c2ccc(Cl)cc2)c2ccccc12	.	.	.	.	18	.
Cc1cccc(C=Nc2ccc3c4c(cccc24)CC3)c1O	.	.	.	.	.	.
C[C@H]1CN([C@@H](C)CO)S(=O)(=O)c2ccc(-c3ccc(F)cc3)cc2O[C@@H]1CN(C)C(=O)Nc1ccc(F)cc1	/	/	.	/	/	/
CCCc1cc(=O)oc2cc(OCc3nn[nH]n3)ccc12	.	.	/	.	.	.
Cc1ccc(NC(=O)c2ncn(CCCN3CCN(c4ncccn4)CC3)n2)cc1C	/	/	.	/	.	.
COc1ccc(Cl)cc1N1C(=O)c2cccnc2C1=O	.	.	.	.	18	.
CC1=C(C)/C(=N\OS(=O)(=O)c2ccc(C)cc2)C=CC1=O	.	/	.	/	10	/
CO[C@@H]1CN(C)C(=O)c2cc(NC(=O)Nc3ccccc3)ccc2OC[C@H](C)N(C(=O)Nc2c(C)noc2C)C[C@@H]1C	/	/	.	/	/	/
COc1cc([C@H]2c3[nH]c4ccccc4c3C[C@H]3C(=O)N4[C@@H](c5cc(OC)c(OC)c(OC)c5)c5[nH]c6ccccc6c5C[C@H]4C(=O)N23)cc(OC)c1OC	.	.	/	.	.	.
O=C(C[C@H]1CC[C@@H]2[C@H](COC[C@@H](O)CN2Cc2nccs2)O1)NCc1ccccc1	/	/	.	/	/	/
CC[n+]1c(/C=C/Nc2ccccc2)oc2ccccc21	.	.	/	.	.	.
Cc1ccc(CC2(c3ccccc3)NC(=O)NC2=O)cc1 (centres undefined)	/	/	.	/	15	.
CCC(=O)N1C[C@@H](O)COC[C@@H]2O[C@@H](CC(=O)NCc3cc(F)cc(F)c3)CC[C@H]21	/	/	.	/	/	/
C[C@H]1CN([C@@H](C)CO)C(=O)c2cccc(NC(=O)Nc3cccc4ccccc34)c2O[C@H]1CN(C)Cc1ccc(-c2ccccc2)cc1	/	/	.	/	/	/
CO[C@@H]1CN(C)C(=O)c2ccc(NS(=O)(=O)c3ccccc3)cc2OC[C@H](C)N(Cc2ccccn2)C[C@H]1C	/	/	.	/	/	/
Cc1c(C(=O)Nc2nc3ccccc3[nH]2)cccc1[N+](=O)[O-]	.	.	.	.	.	.
SMILES	T cell modulator	MIN6 prolif	XiGFP reactiv	NTR1 agonist	V-ATPase pH	Arrestin-AP2 inh
Cc1ccc(S(=O)(=O)Nc2ccc3c(c2)C(=O)N([C@H](C)CO)C[C@@H](C)[C@@H](CN(C)CC2CCCCC2)OCCCC[C@@H](C)O3)cc1	/	/	.	/	/	/
O=C1CCCC/C=C\C[C@H](CC(=O)N(CCO)Cc2ccccc2)C(=O)N[C@@H](c2ccccc2)CO1	61.9	.	.	.	.	.
Cc1cc(C)cc(N=Cc2ccc([N+](=O)[O-])s2)c1	.	.	.	.	112	.
CC1Oc2ccccc2N(CC(=O)N2CCCC2)C1=O (centres undefined)	.	.	.	.	14	.
O=[N+]([O-])c1ccc(S(=O)Cc2ccccc2)c([N+](=O)[O-])c1 (centres undefined)	/	/	.	/	22	.
O=C(Nc1nc2c(s1)CCCC2)C1COc2ccccc2O1 (centres undefined)	38	.	.	.	.	.
O=C(NCc1cccnc1)c1cccc(S(=O)(=O)N2CCCC2)c1	.	.	.	.	.	.
C[C@@H]1CN([C@@H](C)CO)C(=O)Cc2cc(NS(=O)(=O)c3ccc(F)cc3)ccc2O[C@H]1CN(C)C(=O)Nc1cccc2ccccc12	/	/	.	/	/	/
